This note sets out measurements from ChEMBL document CHEMBL4265962, “Pyrrolidine nucleoside bisphosphonates as antituberculosis agents targeting hypoxanthine-guanine phosphoribosyltransferase” (Eur J Med Chem, 2018).

For series [1], the target named is T1, Hypoxanthine-guanine phosphoribosyltransferase (Mycobacterium tuberculosis (strain ATCC 25618 / H37Rv), UniProt P9WHQ9).
T1 sequence (P9WHQ9 whole entry): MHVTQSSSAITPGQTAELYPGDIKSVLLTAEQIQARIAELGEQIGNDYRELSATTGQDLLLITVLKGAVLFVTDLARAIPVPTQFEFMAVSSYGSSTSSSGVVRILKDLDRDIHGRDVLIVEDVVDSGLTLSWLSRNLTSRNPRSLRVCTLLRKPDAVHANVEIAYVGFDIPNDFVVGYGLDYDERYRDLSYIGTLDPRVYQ
Nature of the series: Inhibition of Mycobacterium tuberculosis recombinant N-terminal 6His-tagged HGPRT expressed in Escherichia coli BL21 (DE3) using fixed concentration of guanine and variable concentrations of PRib-PP as substrate by spectrophotometric analysis. A digest of the protocol:
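Recombinant MtHGPRT, stored in 0.1 M Tris-HCl, 12 mM MgCl2, pH 7.4 with 200 μM PRib-PP at -80 °C. Continuous spectrophotometric assay following guanine to GMP at 257.5 nm in 0.01 M phosphate, 12 mM MgCl2, pH 7.4.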

Series [2] deals with T2, Hypoxanthine-guanine phosphoribosyltransferase (Homo sapiens, UniProt P00492).
T2 sequence (P00492 whole entry): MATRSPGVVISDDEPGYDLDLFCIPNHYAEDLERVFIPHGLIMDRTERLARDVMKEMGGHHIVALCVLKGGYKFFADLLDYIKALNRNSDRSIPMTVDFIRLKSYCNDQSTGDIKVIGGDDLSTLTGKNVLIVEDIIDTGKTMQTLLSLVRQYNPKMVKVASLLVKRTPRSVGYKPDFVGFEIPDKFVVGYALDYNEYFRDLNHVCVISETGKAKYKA
Description: Inhibition of human HGPRT using fixed concentration of guanine and variable concentrations of PRib-PP as substrate by spectrophotometric analysis.

The nature of series [3]: Ratio of Ki for Mycobacterium tuberculosis recombinant N-terminal 6His-tagged HGPRT expressed in Escherichia coli BL21 (DE3) to Ki for human HGPRT.
Series [4] has as its system Mycobacterium tuberculosis. Description: Antitubercular activity against replicating stage of Mycobacterium tuberculosis H37Rv after 5 days by resazurin dye-based assay. Type of series: functional. The note with it: 120 h.
Series [5] deals with Mycobacterium tuberculosis. Description: Antitubercular activity against Mycobacterium tuberculosis H37Rv after 5 days under hypoxic condition by resazurin dye-based assay. The note with it: 120 h. In kind it is functional. A general note: Resazurin is reduced to fluorescent resorufin, in cell work by metabolically active cells.
In series [6] the test system is Mycobacterium tuberculosis. Nature of the series: Antitubercular activity against Mycobacterium tuberculosis H37Rv infected in human THP-1 cells after 4 days by fluorescence based assay. Type of series: functional. The note with it: 96 h. A digest of the protocol: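 THP-1 cells differentiated with 50 ng/ml PMA for 72 h (5×10^5 cells/mL), infected with mCherry-expressing H37Rv at MOI 1:1 for 2 h, washed twice to remove extracellular bacilli.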

Series [7] in a line: Cytotoxicity against human A549 cells after 4 days by Coulter counting analysis. In kind it is cell-based. A digest of the protocol: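 A549 cells seeded at 7500/well; serially diluted compounds added the next day. After 4 days at 37 °C, cells were trypsinized and counted. CC50 is the concentration that gives 50% inhibition of proliferation relative to no-compound control. It was obtained by extrapolation assuming a semi-log dose-response.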

The target of series [8] is T2, Hypoxanthine-guanine phosphoribosyltransferase. Description: Inhibition of recombinant human HGPRT using fixed concentration of guanine and variable concentrations of PRib-PP as substrate by Hanes plot analysis.
For series [9], the system named is Mycobacterium tuberculosis. Nature of the series: Ratio of MIC90 for Mycobacterium tuberculosis H37Rv under hypoxic condition to MIC90 for replicating stage of Mycobacterium tuberculosis H37Rv. In kind it is functional. A digest of the protocol:
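Inhibitors were serially diluted, incubated 5 days at 37 °C, then read by fluorescence (ex 530/em 590) for MIC90. The hypoxic arm used a 0.1% O₂ chamber, was read 48 h after resazurin addition, and ran isoniazid controls in parallel.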

Series [10] deals with T1, Hypoxanthine-guanine phosphoribosyltransferase. Description: Inhibition of Mycobacterium tuberculosis recombinant N-terminal 6His-tagged HGPRT expressed in Escherichia coli BL21 (DE3) using fixed concentration of guanine and variable concentrations of PRib-PP as substrate in presence of pyrophosphate by spectrophotometric analysis. A digest of the protocol: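 Continuous assay of recombinant MtHGPRT at 257.5 nm (guanine to GMP) in 0.01 M phosphate, 12 mM MgCl2, pH 7.4, with 400 μM pyrophosphate added.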

The structures appear in SMILES notation. ≈ marks a conversion by molar mass, not a printed value.

In general, Ki refers to the dissociation constant of the complex between target and ligand, obtained from inhibition or displacement. As for `O=C(CCP(=O)(O)O)N1C[C@H](OCCP(=O)(O)O)[C@H](n2cnc3c(O)ncnc32)C1`, the Ki in series [1] amounted to 420 nM; in series [2] it was 600 nM. The Ratio Ki in series [3] is 0.7.
Broadly, the MIC90 is an inhibitory concentration at the 90% level, which refers to growth in some studies and to a panel of isolates in others. Low readings indicate higher susceptibility, high ones lower susceptibility. Usually CC50 stands for the concentration giving 50% cytotoxicity. Higher therefore signals better tolerance by the cells. As to `Nc1nc2c(ncn2[C@@H]2CN(C(=O)CCP(=O)(O)O)C[C@H]2OC[C@@H](O)P(=O)(O)O)c(=O)[nH]1`, the Ki came to 60 nM in series [1] and 3 nM in series [8]. Moreover, the Ratio Ki in series [3] is 20. Also, the MIC90 in series [4] was 14 µM (≈ 6.95 µg/mL); in series [5], 29 µM (≈ 14.4 µg/mL); in series [6], 85 µM (≈ 42.2 µg/mL). The compound further yielded a CC50 at 96 h in [7] of 132000 nM. Further, in [9], the Ratio worked out at 2.
`O=P(O)(O)CO[C@H]1CNC[C@H]1n1cnc2c(O)ncnc21`: the Ki in series [1] was 88000 nM; in series [2], 327000 nM; in series [10] it was 3000 nM. In [3], the Ratio Ki came to 0.3.
Regarding `Nc1nc2c(ncn2[C@@H]2CNC[C@@H]2OCP(=O)(O)O)c(=O)[nH]1`, the Ki in series [1] was 8000 nM; in series [2], 29000 nM; in [10], 740 nM. Besides, the Ratio Ki in [3] is 0.3.
With `Nc1nc2c(ncn2[C@@H]2CN(C(=O)CCP(=O)(O)O)C[C@@H]2OCCP(=O)(O)O)c(=O)[nH]1`, the Ki in series [1] amounted to 40 nM; in series [2] it was 30 nM. For the same compound, the Ratio Ki in series [3] stood at 1.3.
As to `O=C(CCP(=O)(O)O)N1C[C@@H](n2cnc3c(O)ncnc32)[C@H](OC[C@@H](O)P(=O)(O)O)C1`, the Ki in [1] was determined as 60 nM.
As to `Nc1nc2c(ncn2[C@@H]2CN(C(=O)CCP(=O)(O)O)C[C@H]2OC[C@H](O)P(=O)(O)O)c(=O)[nH]1`, the results for the Ki in series [1] and in [8] were 130 nM and 8 nM, respectively. The Ratio Ki in series [3] was 16.
Turning to `O=C(CCP(=O)(O)O)N1C[C@@H](n2cnc3c(O)ncnc32)[C@H](OC[C@H](O)P(=O)(O)O)C1`, the Ki in [1] came to 200 nM.
